Test results published in ChEMBL document CHEMBL4823270, “A first-in-class anticancer dual HDAC2/FAK inhibitors bearing hydroxamates/benzamides capped by pyridinyl-1,2,4-triazoles” (Eur J Med Chem, 2021).
Active and inactive are the calls of the source. No cut-off for these calls is given here.

Legend:
Histone deacetylase 3 = Histone deacetylase 3 (Homo sapiens, UniProt O15379); test: Inhibition of human full-length recombinant HDAC3 preincubated for 5 mins followed by HDAC substrate addition and further incubated for 45 mins by fluorescence microplate reader assay
HCT-116 = test: Growth inhibition of human HCT-116 cells at 10 uM incubated for 24 hrs by MTT assay relative to control; assay type: functional; details: read-out: GI
Summary of the method: (§1)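 Cells seeded at 1 × 10^4 per well, cultured overnight, then exposed to 10 μM compound or DMSO (negative control) for 24 h. After a PBS wash, MTT (2 mg/ml) was added for 4 h at 37°C and formazan dissolved in DMSO. OD read at 570 nm. Growth inhibition = 1 − (OD treated/OD control); at least three independent experiments.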

CAKI-1 [1] = test: Antiproliferative activity against human CAKI-1 cells assessed as cell growth inhibition incubated for 24 hrs by MTT assay; assay type: functional, cell-based; details: CAKI-1, 24 h
Focal adhesion kinase 1 [2] = target: T1, Focal adhesion kinase 1 (Homo sapiens, UniProt Q05397); test: Inhibition of FAK in human A498 cells assessed as reduction in FAK phosphorylation by Western blot analysis; assay type: cell-based
Summary of the method: (§2)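 40 μg protein (Bradford) resolved by SDS-PAGE, transferred to PVDF, blocked 1 h in milk or BSA. Primary antibody overnight, HRP secondary 1 h, ECL detection; β-actin as loading control.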
Target sequence in this assay (Q05397 2-1052 limits assumed): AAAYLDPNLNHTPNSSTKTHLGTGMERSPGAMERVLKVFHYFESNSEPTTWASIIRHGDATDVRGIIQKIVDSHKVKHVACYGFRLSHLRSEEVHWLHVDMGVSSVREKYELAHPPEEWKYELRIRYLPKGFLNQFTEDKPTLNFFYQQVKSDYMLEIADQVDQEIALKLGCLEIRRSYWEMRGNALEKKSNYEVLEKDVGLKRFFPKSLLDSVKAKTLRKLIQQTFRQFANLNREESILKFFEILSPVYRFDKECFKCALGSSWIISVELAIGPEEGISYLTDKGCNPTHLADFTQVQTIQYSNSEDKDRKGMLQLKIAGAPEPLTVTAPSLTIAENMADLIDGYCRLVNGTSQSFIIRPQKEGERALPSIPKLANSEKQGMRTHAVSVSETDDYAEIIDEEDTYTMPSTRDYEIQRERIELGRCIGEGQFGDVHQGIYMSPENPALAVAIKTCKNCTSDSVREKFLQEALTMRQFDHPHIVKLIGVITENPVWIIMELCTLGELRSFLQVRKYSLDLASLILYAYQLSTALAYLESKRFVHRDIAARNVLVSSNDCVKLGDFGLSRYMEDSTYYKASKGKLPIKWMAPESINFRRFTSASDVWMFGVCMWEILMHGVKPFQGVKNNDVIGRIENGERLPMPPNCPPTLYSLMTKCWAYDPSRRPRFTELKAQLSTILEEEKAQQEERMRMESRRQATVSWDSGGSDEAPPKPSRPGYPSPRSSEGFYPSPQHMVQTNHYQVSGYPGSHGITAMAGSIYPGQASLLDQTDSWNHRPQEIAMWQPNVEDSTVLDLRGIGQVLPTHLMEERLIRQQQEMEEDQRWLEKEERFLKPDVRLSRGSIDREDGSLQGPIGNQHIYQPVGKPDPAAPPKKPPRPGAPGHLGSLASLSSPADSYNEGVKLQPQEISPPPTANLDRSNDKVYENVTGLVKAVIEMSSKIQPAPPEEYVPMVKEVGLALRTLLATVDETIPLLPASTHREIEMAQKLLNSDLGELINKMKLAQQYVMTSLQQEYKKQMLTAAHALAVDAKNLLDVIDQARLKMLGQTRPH

HT-29 = test: Growth inhibition of human HT-29 cells at 10 uM incubated for 24 hrs by MTT assay relative to control; assay type: functional; details: read-out: GI; summary of the method: as §1
Histone deacetylase 1 = Histone deacetylase 1 (Homo sapiens, UniProt Q13547); test: Inhibition of human full-length recombinant HDAC1 preincubated for 5 mins followed by HDAC substrate addition and further incubated for 45 mins by fluorescence microplate reader assay
CAKI-1 [3] = test: Growth inhibition of human CAKI-1 cells at 10 uM incubated for 24 hrs by MTT assay relative to control; assay type: functional; details: read-out: GI; summary of the method: as §1
Focal adhesion kinase 1 [4] = target: T1, Focal adhesion kinase 1; test: Inhibition of FAK (unknown origin) by FRET-based Z'-Lyte assay
Summary of the method: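 Recombinant FAK kinase activity measured with the FRET-based Z'-LYTE format; the same platform was used for a kinase panel (FAK, FLT, FRK, IGF-1R, BTK). IC50 values determined.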
Target sequence in this assay (Q05397 whole entry): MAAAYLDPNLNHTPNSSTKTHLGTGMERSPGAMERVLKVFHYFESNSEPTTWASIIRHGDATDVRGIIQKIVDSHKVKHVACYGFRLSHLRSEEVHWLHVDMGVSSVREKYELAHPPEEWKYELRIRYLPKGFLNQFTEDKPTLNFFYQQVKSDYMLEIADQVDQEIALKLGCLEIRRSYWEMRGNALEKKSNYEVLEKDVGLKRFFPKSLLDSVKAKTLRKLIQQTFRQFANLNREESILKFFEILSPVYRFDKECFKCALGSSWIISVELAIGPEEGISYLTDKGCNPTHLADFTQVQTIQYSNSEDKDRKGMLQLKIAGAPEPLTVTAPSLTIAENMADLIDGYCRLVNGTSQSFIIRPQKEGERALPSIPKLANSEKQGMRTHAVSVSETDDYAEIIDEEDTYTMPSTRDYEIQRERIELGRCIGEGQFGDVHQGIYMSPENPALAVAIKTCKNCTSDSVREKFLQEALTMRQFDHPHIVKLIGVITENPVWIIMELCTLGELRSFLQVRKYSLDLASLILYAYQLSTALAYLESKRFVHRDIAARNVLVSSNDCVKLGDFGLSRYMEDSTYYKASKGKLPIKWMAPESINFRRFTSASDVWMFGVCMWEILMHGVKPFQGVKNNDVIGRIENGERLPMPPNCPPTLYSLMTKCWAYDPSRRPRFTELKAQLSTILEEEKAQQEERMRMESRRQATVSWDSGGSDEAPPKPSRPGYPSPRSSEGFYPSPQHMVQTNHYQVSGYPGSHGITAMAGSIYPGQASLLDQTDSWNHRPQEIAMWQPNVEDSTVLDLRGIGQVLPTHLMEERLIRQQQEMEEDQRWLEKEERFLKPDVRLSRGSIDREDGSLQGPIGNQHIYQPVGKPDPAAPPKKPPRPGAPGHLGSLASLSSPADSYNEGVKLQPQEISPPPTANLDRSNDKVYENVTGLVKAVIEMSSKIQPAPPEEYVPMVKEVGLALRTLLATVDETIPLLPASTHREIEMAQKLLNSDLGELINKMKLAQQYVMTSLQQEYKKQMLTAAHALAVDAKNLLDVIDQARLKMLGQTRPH

A498 [5] = test: Antiproliferative activity against human A498 cells assessed as cell growth inhibition incubated for 24 hrs by MTT assay; assay type: functional, cell-based; details: A498, 24 h
Histone deacetylase 8 = target: T2, Histone deacetylase 8 (Homo sapiens, UniProt Q9BY41); test: Inhibition of human full-length recombinant C-terminal His-tagged HDAC8 expressed in baculovirus infected Sf9 insect cells preincubated for 5 mins followed by HDAC substrate addition and further incubated for 45 mins by fluorescence microplate reader assay
T2 sequence (Q9BY41 whole entry): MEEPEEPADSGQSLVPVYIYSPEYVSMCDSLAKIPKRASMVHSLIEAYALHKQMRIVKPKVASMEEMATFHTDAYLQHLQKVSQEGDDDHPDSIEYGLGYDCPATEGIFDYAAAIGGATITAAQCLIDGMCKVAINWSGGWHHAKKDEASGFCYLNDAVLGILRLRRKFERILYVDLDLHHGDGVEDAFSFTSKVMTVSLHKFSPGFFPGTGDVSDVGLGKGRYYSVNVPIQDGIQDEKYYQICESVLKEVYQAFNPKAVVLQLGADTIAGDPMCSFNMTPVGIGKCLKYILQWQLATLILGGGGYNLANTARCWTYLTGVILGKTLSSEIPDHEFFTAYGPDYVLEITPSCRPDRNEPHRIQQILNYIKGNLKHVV

Focal adhesion kinase 1 [6] = target: T1, Focal adhesion kinase 1; test: Inhibition of FAK in human CAKI-1 cells assessed as reduction in FAK phosphorylation by Western blot analysis; assay type: cell-based; summary of the method: as §2
Target sequence in this assay (Q05397 2-1052 limits assumed): as the sequence (Q05397 2-1052 limits assumed) above

Histone deacetylase 2 [7] = target: T3, Histone deacetylase 2 (Homo sapiens, UniProt Q92769); test: Inhibition of human full-length recombinant HDAC2 preincubated for 5 mins followed by HDAC substrate addition and further incubated for 45 mins by fluorescence microplate reader assay
KG-1 = test: Growth inhibition of human KG-1 cells at 10 uM incubated for 24 hrs by MTT assay relative to control; assay type: functional; details: KG-1, 24 h; summary of the method: as §1
Histone deacetylase 2 [8] = target: T3, Histone deacetylase 2; test: Inhibition of HDAC2 in human CAKI-1 cells assessed as reduction in HDAC2 expression by Western blot analysis; assay type: cell-based; summary of the method: as §2
A498 [9] = test: Growth inhibition of human A498 cells at 10 uM incubated for 24 hrs by MTT assay relative to control; assay type: functional; details: read-out: GI; summary of the method: as §1
K562 = test: Growth inhibition of human K562 cells at 10 uM incubated for 24 hrs by MTT assay relative to control; assay type: functional; details: read-out: GI; summary of the method: as §1
Histone deacetylase 2 [10] = target: T3, Histone deacetylase 2; test: Inhibition of HDAC2 in human A498 cells assessed as reduction in HDAC2 expression by Western blot analysis; assay type: cell-based; summary of the method: as §2
[11] = target: T4, Protein deacetylase HDAC6 (Homo sapiens, UniProt Q9UBN7); test: Inhibition of human full-length recombinant HDAC6 preincubated for 5 mins followed by HDAC substrate addition and further incubated for 45 mins by fluorescence microplate reader assay
T4 sequence (Q9UBN7 whole entry): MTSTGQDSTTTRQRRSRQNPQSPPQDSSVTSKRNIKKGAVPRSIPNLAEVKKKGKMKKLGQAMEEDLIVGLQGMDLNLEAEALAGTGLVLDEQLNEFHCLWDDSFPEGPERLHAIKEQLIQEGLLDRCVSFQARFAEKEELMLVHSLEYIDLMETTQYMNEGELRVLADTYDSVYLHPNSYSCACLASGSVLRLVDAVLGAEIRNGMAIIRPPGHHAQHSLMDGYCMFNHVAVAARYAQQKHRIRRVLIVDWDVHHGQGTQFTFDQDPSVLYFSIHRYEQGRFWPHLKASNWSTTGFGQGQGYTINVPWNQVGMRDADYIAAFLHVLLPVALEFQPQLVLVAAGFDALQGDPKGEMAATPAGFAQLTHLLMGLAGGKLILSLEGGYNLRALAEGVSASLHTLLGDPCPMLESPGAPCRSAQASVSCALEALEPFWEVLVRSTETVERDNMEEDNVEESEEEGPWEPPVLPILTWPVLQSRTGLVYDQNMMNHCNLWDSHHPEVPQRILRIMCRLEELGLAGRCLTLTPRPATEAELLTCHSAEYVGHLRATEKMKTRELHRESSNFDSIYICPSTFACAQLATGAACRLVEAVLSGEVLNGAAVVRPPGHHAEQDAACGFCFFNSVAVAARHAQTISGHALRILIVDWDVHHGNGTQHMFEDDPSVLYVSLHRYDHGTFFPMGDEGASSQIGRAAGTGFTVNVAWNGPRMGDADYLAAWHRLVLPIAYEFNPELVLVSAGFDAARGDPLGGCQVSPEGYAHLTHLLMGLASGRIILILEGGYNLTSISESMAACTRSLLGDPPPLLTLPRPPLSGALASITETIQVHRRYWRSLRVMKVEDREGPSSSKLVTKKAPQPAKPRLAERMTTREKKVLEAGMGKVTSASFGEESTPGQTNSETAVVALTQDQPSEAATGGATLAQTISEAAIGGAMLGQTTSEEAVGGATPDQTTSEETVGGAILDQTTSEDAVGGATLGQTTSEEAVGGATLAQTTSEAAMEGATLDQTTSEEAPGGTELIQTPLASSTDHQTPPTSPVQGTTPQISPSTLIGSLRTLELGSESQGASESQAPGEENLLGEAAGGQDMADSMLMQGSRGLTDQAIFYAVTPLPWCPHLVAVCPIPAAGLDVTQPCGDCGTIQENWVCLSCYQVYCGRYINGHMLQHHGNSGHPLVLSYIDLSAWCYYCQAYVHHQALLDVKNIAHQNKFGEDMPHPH

T3 sequence (Q92769 whole entry): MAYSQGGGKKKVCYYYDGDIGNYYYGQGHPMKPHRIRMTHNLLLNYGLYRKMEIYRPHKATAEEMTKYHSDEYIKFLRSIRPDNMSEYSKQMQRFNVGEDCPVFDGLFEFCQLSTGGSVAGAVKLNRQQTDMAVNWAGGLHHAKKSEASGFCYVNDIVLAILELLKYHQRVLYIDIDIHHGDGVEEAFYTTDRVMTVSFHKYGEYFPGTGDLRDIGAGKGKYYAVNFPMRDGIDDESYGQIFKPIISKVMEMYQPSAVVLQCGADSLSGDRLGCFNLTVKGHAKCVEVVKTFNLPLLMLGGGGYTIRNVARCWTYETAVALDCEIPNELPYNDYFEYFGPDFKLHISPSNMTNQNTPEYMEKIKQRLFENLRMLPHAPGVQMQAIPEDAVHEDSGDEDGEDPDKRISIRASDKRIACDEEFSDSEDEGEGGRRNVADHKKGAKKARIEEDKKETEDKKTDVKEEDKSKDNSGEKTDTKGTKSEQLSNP
Histone deacetylase 1, sequence (Q13547 whole entry): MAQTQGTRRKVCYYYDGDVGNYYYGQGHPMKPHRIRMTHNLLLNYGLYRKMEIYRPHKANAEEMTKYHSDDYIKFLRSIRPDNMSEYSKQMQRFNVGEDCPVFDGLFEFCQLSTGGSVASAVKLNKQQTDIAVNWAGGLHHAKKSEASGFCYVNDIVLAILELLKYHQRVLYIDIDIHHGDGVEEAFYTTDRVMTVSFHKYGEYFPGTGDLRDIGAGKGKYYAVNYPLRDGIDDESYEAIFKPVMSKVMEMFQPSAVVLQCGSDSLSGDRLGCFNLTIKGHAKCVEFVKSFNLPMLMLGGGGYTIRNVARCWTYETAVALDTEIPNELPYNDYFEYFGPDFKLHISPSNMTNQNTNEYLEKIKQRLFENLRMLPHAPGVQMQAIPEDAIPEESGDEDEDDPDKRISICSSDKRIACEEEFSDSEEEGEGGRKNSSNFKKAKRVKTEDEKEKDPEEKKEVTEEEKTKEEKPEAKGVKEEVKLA
Histone deacetylase 3, sequence (O15379 whole entry): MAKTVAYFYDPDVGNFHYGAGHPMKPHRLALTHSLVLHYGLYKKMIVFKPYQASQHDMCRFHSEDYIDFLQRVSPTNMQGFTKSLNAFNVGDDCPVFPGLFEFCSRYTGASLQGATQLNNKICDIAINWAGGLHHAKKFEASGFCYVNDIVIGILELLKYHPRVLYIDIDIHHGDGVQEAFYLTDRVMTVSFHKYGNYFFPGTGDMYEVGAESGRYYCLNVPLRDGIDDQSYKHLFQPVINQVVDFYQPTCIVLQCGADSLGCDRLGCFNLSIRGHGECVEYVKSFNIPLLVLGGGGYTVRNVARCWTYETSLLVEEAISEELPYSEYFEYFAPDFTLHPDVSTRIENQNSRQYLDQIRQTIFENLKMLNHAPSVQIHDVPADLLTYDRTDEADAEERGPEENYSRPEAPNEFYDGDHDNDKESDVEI

SMILES | IC50 (Histone deacetylase 3) | inhibition of growth at 10 µM (HCT-116) | IC50 (CAKI-1 [1]) | inhibition (Focal adhesion kinase 1 [2]) | inhibition of growth at 10 µM (HT-29) | IC50 (Histone deacetylase 1) | inhibition of growth at 10 µM (CAKI-1 [3]) | IC50 (Focal adhesion kinase 1 [4]) | IC50 (A498 [5]) | IC50 (Histone deacetylase 8) | inhibition (Focal adhesion kinase 1 [6]) | IC50 (Histone deacetylase 2 [7]) | inhibition in vitro at 10 µM (KG-1) | inhibition (Histone deacetylase 2 [8]) | inhibition of growth at 10 µM (A498 [9]) | inhibition of growth at 10 µM (K562) | inhibition (Histone deacetylase 2 [10]) | IC50 [11]
C=CCn1c(SCCCCCC(=O)Nc2ccccc2N)nnc1-c1ccncc1 | 11 µM | 90.5% | 1.34 µM | Active | 95.5% | 31 µM | 95.4% | 0.0143 µM | 1.19 µM | 5.86 µM | Active | 1.4 µM | 94.2% | Active | 97.7% | 86.4% | Active | 9.79 µM
CCn1c(SCCCCCC(=O)NO)nnc1-c1ccncc1 | > 300 µM | 21.4% | 112 µM |  | 9.15% | 76.3 µM | 2.06% | 0.124 µM | 149 µM | > 300 µM |  | 28.9 µM | 17.3% |  | 5.26% | 4.09% |  | 270 µM
Cn1c(SCc2ccc(C(=O)Nc3ccccc3N)cc2)nnc1-c1ccncc1 | 71.1 µM | 18% | 6.97 µM |  | 47.9% | 7.64 µM | 75.2% | 0.0531 µM | 9.34 µM | 7.85 µM |  | 13 µM | 24.1% |  | 55.6% | 54.1% |  | 11 µM
C=CCn1c(SCc2ccc(C(=O)NO)cc2)nnc1-c1ccncc1 | 20.7 µM | 44.1% | 9.56 µM |  | 25.3% | 19.6 µM | 50.2% | 0.0461 µM | 13.2 µM | 28.4 µM |  | 11.2 µM | 62% |  | 44.9% | 36.1% |  | 9.86 µM
Nc1ccccc1NC(=O)c1ccc(CSc2nnc(-c3ccncc3)n2-c2ccccc2)cc1 | 113 µM | 45.4% | 8.35 µM |  | 37.9% | 22.1 µM | 66.9% | 0.0961 µM | 6.19 µM | 5.32 µM |  | 8.39 µM | 47.3% |  | 72.5% | 19.6% |  | 9.63 µM
CCn1c(SCc2ccc(C(=O)NO)cc2)nnc1-c1ccncc1 | 174 µM | 1.03% | 322 µM |  | 8.34% | > 300 µM | 9.34% | 0.254 µM | 203 µM | > 300 µM |  | 30.4 µM | 7.12% |  | 1.67% | 14.3% |  | > 300 µM
Nc1ccccc1NC(=O)CCCCCSc1nnc(-c2ccncc2)n1-c1ccccc1 | > 300 µM | 24.5% | 215 µM |  | 9.64% | 256 µM | 1.65% | 0.312 µM | 342 µM | > 300 µM |  | 38.7 µM | 34.9% |  | 4.67% | 15.1% |  | 159 µM
